# Assay results published in ChEMBL document CHEMBL3822354, “Synthesis and evaluation of 2-pyridinylpyrimidines as inhibitors of HIV-1 structural protein assembly” (Bioorg Med Chem Lett, 2016).
# Tests used:
# [1] = Solubility of compound in PBS by UV spectral analysis; assay type: physicochemical
# [2] = target: Structural capsid protein (Human immunodeficiency virus 1, UniProt Q76129); assay: Inhibition of CAI-biotin peptide binding to GST-tagged HIV1 capsid C-terminal domain by alphascreen assay
# Method in brief: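 Competitive AlphaScreen assay: test compound competes with CAI-biotin peptide for binding to GST-CA. IC50 is the compound concentration that lowers the AlphaScreen signal by 50%.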
# [3] = Cytotoxicity against human MT4 cells after 72 hrs by XTT assay; assay type: cell-based
# Method in brief: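 The XTT read-out was run in parallel with the MT-4 infectivity assay, with two-fold serial compound dilutions on MT-4 cells.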
# [4] = system: Human immunodeficiency virus 1; assay: Antiviral activity against HIV1 NL4-3 infected in human MT4 cells assessed as inhibition of viral replication after 3 days by luciferase reporter gene assay; assay type: functional, organism-based; conditions: Human immunodeficiency virus 1, NL4-3, MT4, 72 h
# Method in brief: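 Two-fold serial dilutions of compound were added to MT-4 cells infected with HIV-1 NL4-3 carrying a Renilla luciferase reporter. Replication was read as luciferase activity after 3 days. EC50 is the concentration inhibiting replication by 50%.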
# Chain of Structural capsid protein (Q76129 whole entry, the tested form may be a part): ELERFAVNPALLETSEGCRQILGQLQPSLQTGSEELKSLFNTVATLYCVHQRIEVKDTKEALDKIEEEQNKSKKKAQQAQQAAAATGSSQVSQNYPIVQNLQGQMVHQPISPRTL
SMILES,solubility [1] [µM],IC50 [2] [µM],CC50 at 72 h [3] [µM],EC50 [4] [µM]
CCOC(=O)c1cccc(Nc2ccnc(-c3ccncc3)n2)c1,46,> 100,–,–
O=C(NCCF)c1ccc(Nc2ccnc(-c3cccnc3)n2)cc1F,84,43,–,–
Cc1cc(Nc2ccc(C(=O)N3CCN(c4ccc(F)cc4)CC3)cc2)nc(-c2cccnc2)n1,42,20,–,–
CCOC(=O)c1ccc(Nc2ccnc(-c3cccnc3)n2)cc1,61,19,–,–
Cc1cc(Nc2ccc(C(=O)NCCF)c(F)c2)nc(-c2ccncc2)n1,9,> 100,–,–
CC(=O)c1ccc(Nc2cc(C)nc(-c3cccnc3)n2)cc1F,32,25,–,–
Cc1cc(Nc2ccc(C(=O)NCCF)cc2F)nc(-c2cccnc2)n1,50,15,> 100,> 100
Cc1cc(Nc2cc(F)c(F)c(F)c2)nc(-c2cccnc2)n1,73,22,–,–
O=C(NCCF)c1ccc(Nc2ccnc(-c3ccncc3)n2)cc1,97,> 100,–,–
O=C(NCCF)c1ccc(Nc2ccnc(-c3cccnc3)n2)c(F)c1,96,73,–,–
CCOC(=O)c1ccc(Nc2ccnc(-c3ccncc3)n2)cc1,52,28,–,–
CCOC(=O)c1cccc(Nc2ccnc(-c3cccnc3)n2)c1,92,21,–,–
CC(=O)c1cccc(Nc2cc(C)nc(-c3ccncc3)n2)c1,29,> 100,–,–
Cc1cc(Nc2ccc(C(=O)N3CCN(C(=O)C4CCCO4)CC3)cc2)nc(-c2cccnc2)n1 (configuration not stated),99,54,–,–
CC(=O)c1cc(Nc2cc(C)nc(-c3cccnc3)n2)ccc1F,40,9,> 100,> 100
Cc1cc(Nc2ccc(C(=O)NCCF)cc2)nc(-c2cccnc2)n1,99,8,44,25
CCOC(=O)c1ccc(Nc2cc(C)nc(-c3cccnc3)n2)cc1,71,21,–,–
Fc1ccc(Nc2ccnc(-c3cccnc3)n2)cc1F,67,38,–,–

SMILES,solubility [1] [µM],IC50 [2] [µM],CC50 at 72 h [3] [µM],EC50 [4] [µM]
CC(=O)c1cc(Nc2cc(C)nc(-c3ccncc3)n2)ccc1F,23,83,–,–
O=C(NCCF)c1cc(Nc2ccnc(-c3cccnc3)n2)ccc1F,97,68,–,–
CCOC(=O)c1ccccc1Nc1ccnc(-c2cccnc2)n1,94,> 100,–,–
Cc1cc(Nc2ccc(C(=O)NCCF)c(F)c2)nc(-c2cccnc2)n1,98,3,35,20
Cc1cc(Nc2ccc(C(=O)NCCF)cc2)nc(-c2ccncc2)n1,40,> 100,–,–
Cc1cc(Nc2cc(C(=O)NCCF)ccc2F)nc(-c2cccnc2)n1,98,52,–,–
CC(=O)c1ccc(F)c(Nc2cc(C)nc(-c3cccnc3)n2)c1,58,> 100,–,–
CC(=O)c1ccc(Nc2cc(C)nc(-c3cccnc3)n2)cc1,94,12,77,50
Fc1ccc(Nc2ccnc(-c3ccncc3)n2)cc1F,42,81,–,–
CC(=O)c1ccc(Nc2ccnc(-c3ccncc3)n2)cc1,37,> 100,–,–
CCOC(=O)c1ccc(Nc2ccnc(-c3cccnc3)n2)c(F)c1,53,30,–,–
CC(=O)c1ccc(Nc2ccnc(-c3cccnc3)n2)cc1,98,53,–,–
O=C(NCCF)c1ccc(Nc2ccnc(-c3cccnc3)n2)cc1,99,34,–,–
CC(=O)c1ccc(Nc2cc(C)nc(-c3ccncc3)n2)cc1,6,54,–,–
CCOC(=O)c1ccc(Nc2cc(C)nc(-c3ccncc3)n2)cc1,4,36,–,–
CC(=O)c1cccc(Nc2ccnc(-c3cccnc3)n2)c1,97,39,–,–
CC(=O)c1cccc(Nc2cc(C)nc(-c3cccnc3)n2)c1,95,10,64,23
